Assay results reported in ChEMBL document CHEMBL1926538, “3,5-Disubstituted-thiazolidine-2,4-dione analogs as anticancer agents: design, synthesis and biological characterization” (Eur J Med Chem, 2012).
The source made the active and inactive calls. No cut-off for these calls is given here.

Key:
U-937 [1] = assay: Induction of apoptosis in human U937 cells assessed as necrotic cells at 10 uM after 6 hrs by annexinV-propidium iodide staining-based flow cytometric analysis (reference value: 1.2%); assay type: functional
U-937 [2] = assay: Induction of apoptosis in human U937 cells assessed as late apoptotic cells at 10 uM after 6 hrs by annexinV-propidium iodide staining-based flow cytometric analysis (reference value: 13.8%); assay type: functional
U-937 [3] = assay: Induction of apoptosis in human U937 cells assessed as early apoptotic cells at 10 uM after 6 hrs by annexinV-propidium iodide staining-based flow cytometric analysis (reference value: 4.6%); assay type: functional
U-937 [4] = assay: Induction of apoptosis in human U937 cells assessed as necrotic cells at 10 uM after 3 hrs by annexinV-propidium iodide staining-based flow cytometric analysis (reference value: 2.3%); assay type: functional
U-937 [5] = assay: Induction of apoptosis in human U937 cells assessed as late apoptotic cells at 10 uM after 3 hrs by annexinV-propidium iodide staining-based flow cytometric analysis (reference value: 8.6%); assay type: functional
U-937 [6] = assay: Induction of apoptosis in human U937 cells assessed as early apoptotic cells at 10 uM after 3 hrs by annexinV-propidium iodide staining-based flow cytometric analysis (reference value: 2.8%); assay type: functional
U-937 [7] = assay: Induction of apoptosis in human U937 cells assessed as viable cells at 10 uM after 3 hrs by annexinV-propidium iodide staining-based flow cytometric analysis (reference value: 86.3%); assay type: functional; settings: U-937, 3 h, read-out: Activity
U-937 [8] = assay: Induction of apoptosis in human U937 cells assessed as viable cells at 3 uM after 18 hrs by annexinV-propidium iodide staining-based flow cytometric analysis (reference value: 87.2%); assay type: functional; settings: U-937, 18 h, read-out: Activity
U-937 [9] = assay: Induction of apoptosis in human U937 cells assessed as necrotic cells at 3 uM after 6 hrs by annexinV-propidium iodide staining-based flow cytometric analysis (reference value: 1.2%); assay type: functional
U-937 [10] = assay: Induction of apoptosis in human U937 cells assessed as early apoptotic cells at 3 uM after 6 hrs by annexinV-propidium iodide staining-based flow cytometric analysis (reference value: 4.6%); assay type: functional
U-937 [11] = assay: Induction of apoptosis in human U937 cells assessed as viable cells at 3 uM after 6 hrs by annexinV-propidium iodide staining-based flow cytometric analysis (reference value: 80.3%); assay type: functional; settings: U-937, 6 h, read-out: Activity
U-937 [12] = assay: Induction of apoptosis in human U937 cells assessed as necrotic cells at 3 uM after 3 hrs by annexinV-propidium iodide staining-based flow cytometric analysis (reference value: 2.3%); assay type: functional
[13] = Growth inhibition of human NCI60 cells; assay type: functional
[14] = molecular target: Proto-oncogene tyrosine-protein kinase Src (Homo sapiens) (UniProt P12931); assay: Inhibition of SRC at 10 uM
Chain of Proto-oncogene tyrosine-protein kinase Src (Homo sapiens) (P12931 2-536 limits assumed): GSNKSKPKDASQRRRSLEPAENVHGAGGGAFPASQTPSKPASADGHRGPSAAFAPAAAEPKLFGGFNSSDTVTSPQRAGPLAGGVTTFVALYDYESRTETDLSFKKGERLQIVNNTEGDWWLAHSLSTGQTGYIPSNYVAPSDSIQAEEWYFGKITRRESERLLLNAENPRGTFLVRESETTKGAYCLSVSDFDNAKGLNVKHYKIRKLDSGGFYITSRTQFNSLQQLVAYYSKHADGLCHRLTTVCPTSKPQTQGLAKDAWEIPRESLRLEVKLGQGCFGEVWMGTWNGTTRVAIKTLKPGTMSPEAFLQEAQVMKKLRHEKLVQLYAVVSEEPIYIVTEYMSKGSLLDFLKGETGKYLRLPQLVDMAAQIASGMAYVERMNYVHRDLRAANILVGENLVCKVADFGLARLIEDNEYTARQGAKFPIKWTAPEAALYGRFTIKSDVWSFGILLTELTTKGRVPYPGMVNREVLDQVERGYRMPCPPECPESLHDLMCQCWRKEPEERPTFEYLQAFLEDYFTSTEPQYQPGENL

[15] = molecular target: MAP kinase-activated protein kinase 5 (Homo sapiens) (UniProt Q8IW41); assay: Inhibition of PRAK at 10 uM
Chain of MAP kinase-activated protein kinase 5 (Homo sapiens) (Q8IW41 whole entry): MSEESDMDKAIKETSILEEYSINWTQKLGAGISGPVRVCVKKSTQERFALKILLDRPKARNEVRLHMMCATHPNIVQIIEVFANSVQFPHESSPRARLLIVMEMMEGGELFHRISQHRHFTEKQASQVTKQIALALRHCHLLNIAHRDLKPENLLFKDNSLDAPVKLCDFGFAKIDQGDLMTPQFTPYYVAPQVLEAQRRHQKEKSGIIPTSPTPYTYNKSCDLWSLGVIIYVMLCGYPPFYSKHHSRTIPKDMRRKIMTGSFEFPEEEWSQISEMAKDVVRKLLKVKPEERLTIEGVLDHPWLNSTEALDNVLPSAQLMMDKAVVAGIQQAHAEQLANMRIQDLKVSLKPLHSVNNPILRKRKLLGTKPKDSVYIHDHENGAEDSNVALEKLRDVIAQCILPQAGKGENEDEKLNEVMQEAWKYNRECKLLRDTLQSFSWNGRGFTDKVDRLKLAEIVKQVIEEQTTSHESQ

[16] = molecular target: Protein kinase C zeta type (Homo sapiens) (UniProt Q05513); assay: Inhibition of PKCzeta at 10 uM
Chain of Protein kinase C zeta type (Homo sapiens) (Q05513 whole entry): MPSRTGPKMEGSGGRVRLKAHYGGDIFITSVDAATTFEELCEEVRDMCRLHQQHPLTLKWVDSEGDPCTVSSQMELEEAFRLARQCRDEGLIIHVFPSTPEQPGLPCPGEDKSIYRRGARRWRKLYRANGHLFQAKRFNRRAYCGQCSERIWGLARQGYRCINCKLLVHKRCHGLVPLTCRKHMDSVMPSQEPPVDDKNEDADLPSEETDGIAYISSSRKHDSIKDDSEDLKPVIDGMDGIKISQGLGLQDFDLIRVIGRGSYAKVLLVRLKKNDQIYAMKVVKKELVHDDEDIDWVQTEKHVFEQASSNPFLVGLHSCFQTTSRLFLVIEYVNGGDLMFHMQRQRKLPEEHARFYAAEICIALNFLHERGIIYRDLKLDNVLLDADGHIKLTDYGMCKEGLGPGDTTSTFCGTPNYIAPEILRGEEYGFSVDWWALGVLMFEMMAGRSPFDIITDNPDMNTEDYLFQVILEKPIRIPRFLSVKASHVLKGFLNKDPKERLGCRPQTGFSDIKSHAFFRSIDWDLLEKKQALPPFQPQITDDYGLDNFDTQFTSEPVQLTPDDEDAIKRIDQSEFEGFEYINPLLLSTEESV

[17] = Inhibition of PKA at 10 uM
[18] = molecular target: Serine/threonine-protein kinase pim-2 (Homo sapiens) (UniProt Q9P1W9); assay: Inhibition of PIM2 at 10 uM
[19] = molecular target: Hepatocyte growth factor receptor (Homo sapiens) (UniProt P08581); assay: Inhibition of MET at 10 uM
Chain of Hepatocyte growth factor receptor (Homo sapiens) (P08581 whole entry): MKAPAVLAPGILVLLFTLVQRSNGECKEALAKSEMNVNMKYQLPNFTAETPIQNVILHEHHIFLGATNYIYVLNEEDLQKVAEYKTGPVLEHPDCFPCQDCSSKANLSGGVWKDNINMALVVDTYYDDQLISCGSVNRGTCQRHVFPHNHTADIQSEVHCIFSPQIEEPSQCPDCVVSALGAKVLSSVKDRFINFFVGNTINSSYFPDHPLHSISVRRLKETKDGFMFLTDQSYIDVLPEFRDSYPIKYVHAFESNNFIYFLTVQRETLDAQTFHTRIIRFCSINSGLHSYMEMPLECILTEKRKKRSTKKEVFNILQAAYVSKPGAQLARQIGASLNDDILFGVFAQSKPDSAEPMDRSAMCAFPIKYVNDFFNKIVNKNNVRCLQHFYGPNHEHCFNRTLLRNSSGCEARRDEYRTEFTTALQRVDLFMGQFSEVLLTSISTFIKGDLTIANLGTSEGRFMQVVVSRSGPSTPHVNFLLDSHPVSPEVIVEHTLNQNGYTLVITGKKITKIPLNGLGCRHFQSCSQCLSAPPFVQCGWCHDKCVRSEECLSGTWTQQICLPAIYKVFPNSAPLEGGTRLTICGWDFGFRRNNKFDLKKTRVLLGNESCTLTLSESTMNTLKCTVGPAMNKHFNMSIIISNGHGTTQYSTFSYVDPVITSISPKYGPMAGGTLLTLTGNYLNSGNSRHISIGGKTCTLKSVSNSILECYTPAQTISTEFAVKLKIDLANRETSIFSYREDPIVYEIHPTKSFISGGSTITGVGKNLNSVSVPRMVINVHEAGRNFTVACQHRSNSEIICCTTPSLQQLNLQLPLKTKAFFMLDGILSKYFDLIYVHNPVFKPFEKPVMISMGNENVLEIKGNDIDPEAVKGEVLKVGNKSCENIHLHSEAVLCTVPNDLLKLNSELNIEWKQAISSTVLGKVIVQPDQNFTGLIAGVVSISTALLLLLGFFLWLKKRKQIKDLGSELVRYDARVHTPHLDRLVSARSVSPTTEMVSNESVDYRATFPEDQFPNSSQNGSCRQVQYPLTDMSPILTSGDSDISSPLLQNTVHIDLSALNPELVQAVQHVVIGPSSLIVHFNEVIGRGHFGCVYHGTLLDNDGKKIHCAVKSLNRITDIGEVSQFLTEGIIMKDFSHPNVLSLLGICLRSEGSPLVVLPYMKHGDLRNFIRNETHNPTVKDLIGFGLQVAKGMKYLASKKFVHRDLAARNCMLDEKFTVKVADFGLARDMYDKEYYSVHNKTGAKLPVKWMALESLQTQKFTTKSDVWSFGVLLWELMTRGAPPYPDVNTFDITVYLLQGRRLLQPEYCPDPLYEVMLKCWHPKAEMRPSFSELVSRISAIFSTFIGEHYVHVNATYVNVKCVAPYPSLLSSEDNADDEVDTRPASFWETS

[20] = molecular target: Interleukin-1 receptor-associated kinase 4 (Homo sapiens) (UniProt Q9NWZ3); assay: Inhibition of IRAK4 at 10 uM
Chain of Interleukin-1 receptor-associated kinase 4 (Homo sapiens) (Q9NWZ3 whole entry): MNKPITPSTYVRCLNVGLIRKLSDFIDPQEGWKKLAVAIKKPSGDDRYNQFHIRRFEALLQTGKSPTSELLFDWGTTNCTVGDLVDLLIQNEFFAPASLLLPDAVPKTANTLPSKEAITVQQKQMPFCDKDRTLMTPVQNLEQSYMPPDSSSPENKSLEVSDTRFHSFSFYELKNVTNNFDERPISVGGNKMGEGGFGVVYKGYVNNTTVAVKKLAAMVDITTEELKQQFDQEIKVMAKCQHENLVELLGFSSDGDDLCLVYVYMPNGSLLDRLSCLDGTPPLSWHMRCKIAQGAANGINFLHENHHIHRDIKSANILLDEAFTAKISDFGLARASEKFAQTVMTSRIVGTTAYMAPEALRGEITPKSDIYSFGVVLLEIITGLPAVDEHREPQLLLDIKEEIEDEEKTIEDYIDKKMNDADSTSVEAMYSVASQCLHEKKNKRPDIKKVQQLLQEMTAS

[21] = molecular target: Mitogen-activated protein kinase 3 (Homo sapiens) (UniProt P27361); assay: Inhibition of Erk1 at 10 uM
Chain of Mitogen-activated protein kinase 3 (Homo sapiens) (P27361 whole entry): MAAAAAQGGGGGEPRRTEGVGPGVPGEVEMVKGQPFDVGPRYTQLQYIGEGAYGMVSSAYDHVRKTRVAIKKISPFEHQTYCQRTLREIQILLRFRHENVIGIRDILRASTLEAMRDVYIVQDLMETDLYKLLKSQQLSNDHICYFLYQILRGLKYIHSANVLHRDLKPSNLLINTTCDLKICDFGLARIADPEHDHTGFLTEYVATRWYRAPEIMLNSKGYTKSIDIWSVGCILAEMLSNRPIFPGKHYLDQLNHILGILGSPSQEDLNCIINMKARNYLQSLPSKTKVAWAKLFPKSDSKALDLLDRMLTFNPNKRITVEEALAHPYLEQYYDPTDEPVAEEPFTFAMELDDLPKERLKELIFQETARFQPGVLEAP

[22] = molecular target: Serine/threonine-protein kinase Chk1 (Homo sapiens) (UniProt O14757); assay: Inhibition of CHK1 at 10 uM
[23] = molecular target: Calcium/calmodulin-dependent protein kinase type IV (Homo sapiens) (UniProt Q16566); assay: Inhibition of CAMK4 at 10 uM
[24] = molecular target: 5'-AMP-activated protein kinase catalytic subunit alpha-2 (Homo sapiens) (UniProt P54646); assay: Inhibition of AMPK at 10 uM
Chain of 5'-AMP-activated protein kinase catalytic subunit alpha-2 (Homo sapiens) (P54646 whole entry, looked up): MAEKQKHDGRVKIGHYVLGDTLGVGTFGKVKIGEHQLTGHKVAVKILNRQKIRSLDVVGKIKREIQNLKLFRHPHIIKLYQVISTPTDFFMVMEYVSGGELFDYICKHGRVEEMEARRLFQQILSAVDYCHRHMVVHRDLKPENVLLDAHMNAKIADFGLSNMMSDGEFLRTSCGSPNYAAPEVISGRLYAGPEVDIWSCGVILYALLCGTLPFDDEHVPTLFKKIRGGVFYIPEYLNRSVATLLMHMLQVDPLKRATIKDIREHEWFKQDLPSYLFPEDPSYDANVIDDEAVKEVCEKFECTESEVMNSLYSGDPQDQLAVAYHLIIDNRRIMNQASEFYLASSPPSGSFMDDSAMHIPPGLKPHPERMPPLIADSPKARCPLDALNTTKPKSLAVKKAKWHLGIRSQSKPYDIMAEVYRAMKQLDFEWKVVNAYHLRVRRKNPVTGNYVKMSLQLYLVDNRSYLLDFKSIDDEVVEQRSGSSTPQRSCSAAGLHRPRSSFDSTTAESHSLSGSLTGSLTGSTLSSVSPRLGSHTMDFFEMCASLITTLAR

DU-145 [25] = assay: Inhibition of PI3K-mediated Akt phosphorylation in human DU145 cells at 10 to 20 uM after 24 hrs by Western blot analysis; assay type: cell-based
How it was run: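 DU145 cells were grown in RPMI 1640 with 10% FBS and treated for 24 h at the indicated concentrations. Lysates were immunoblotted with phospho-Akt (Ser473) primary antibody (1:1000) and HRP secondary (1:2000), then detected by chemiluminescence. α-Tubulin reprobing checked loading.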

PC-3 = assay: Growth inhibition of human PC3 cells after 24 hrs by MTS assay; assay type: functional, cell-based
How it was run: (§1)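 Cells in RPMI 1640 with 10% heat-inactivated FBS, seeded 2 × 10⁴ cells/well and exposed 24 h. MTS reagent added, then 1 h further incubation at 37 °C, 5% CO₂. Formazan absorbance read at 490 nm. Viability expressed as percentage of untreated controls.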

DU-145 [26] = assay: Growth inhibition of human DU145 cells after 24 hrs by MTS assay; assay type: functional, cell-based; how it was run: as §1
U-937 [27] = assay: Inhibition of PI3K-mediated Akt phosphorylation in human U937 cells at 3 uM after 1 hr by Western blot analysis; assay type: cell-based
[28] = molecular target: RAF proto-oncogene serine/threonine-protein kinase (Homo sapiens) (UniProt P04049); assay: Inhibition of raf-mediated ERK phosphorylation in human U937 cells at 3 uM after 1 hr by Western blot analysis; assay type: cell-based; settings: U-937
Chain of RAF proto-oncogene serine/threonine-protein kinase (Homo sapiens) (P04049 whole entry): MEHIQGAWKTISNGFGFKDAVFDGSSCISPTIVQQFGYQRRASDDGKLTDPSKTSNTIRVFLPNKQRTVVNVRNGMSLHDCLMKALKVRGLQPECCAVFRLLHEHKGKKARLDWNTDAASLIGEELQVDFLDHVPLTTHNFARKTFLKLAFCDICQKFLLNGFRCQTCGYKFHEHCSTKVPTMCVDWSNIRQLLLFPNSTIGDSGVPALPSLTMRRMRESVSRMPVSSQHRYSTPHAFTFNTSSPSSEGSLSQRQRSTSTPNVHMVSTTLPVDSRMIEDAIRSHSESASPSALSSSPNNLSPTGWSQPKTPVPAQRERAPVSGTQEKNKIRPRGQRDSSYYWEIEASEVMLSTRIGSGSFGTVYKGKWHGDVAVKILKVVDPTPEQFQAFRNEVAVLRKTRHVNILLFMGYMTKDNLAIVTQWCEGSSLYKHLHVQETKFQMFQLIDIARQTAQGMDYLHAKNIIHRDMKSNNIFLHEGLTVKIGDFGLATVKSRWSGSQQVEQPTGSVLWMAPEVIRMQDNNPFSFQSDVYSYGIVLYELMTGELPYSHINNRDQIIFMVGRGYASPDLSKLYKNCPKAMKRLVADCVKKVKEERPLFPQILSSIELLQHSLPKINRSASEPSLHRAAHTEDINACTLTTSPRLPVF
How it was run: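 Cells in RPMI 1640 with 10% heat-inactivated FBS, 37 °C, 5% CO2; treated in growing medium (DU145 24 h; U937 1 h at 5 × 10⁵/mL). Lysed by sonication in SDS sample buffer with protease inhibitors plus 1 mM orthovanadate and pyrophosphate, boiled 5 min. Blots blocked in 5% milk, primary antibodies 1:1000 overnight at 4 °C, HRP secondary 1:2000, chemiluminescence; α-tubulin loading control.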

U-937 [29] = assay: Growth inhibition of human U937 cells after 24 hrs by MTS assay; assay type: functional, cell-based; settings: U-937, 24 h; how it was run: as §1
U-937 [30] = assay: Cell cycle arrest in human U937 cells assessed as sub-diploid apoptotic fraction at 10 uM after 24 hrs by propidium iodide staining-based flow cytometric analysis; assay type: functional
How it was run: (§2)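 Cells cultured in RPMI 1640 with 10% FBS and treated 24 h at the indicated concentrations. Stained with propidium iodide for 4 h at 4 °C in the dark. Flow cytometry gave the percentage of cells in G₀/G₁, S, G₂/M and sub-G₁ phases.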

U-937 [31] = assay: Cell cycle arrest in human U937 cells assessed as decrease in G2/M-phase population at 10 uM after 24 hrs by propidium iodide staining-based flow cytometric analysis; assay type: functional; how it was run: as §2
DU-145 [32] = assay: Induction of apoptosis in human DU145 cells assessed as necrotic cells at 20 uM after 24 hrs by annexinV-propidium iodide staining-based flow cytometric analysis (reference value: 2.1%); assay type: functional
[33] = Induction of apoptosis in human M12 cells assessed as late apoptotic cells at 20 uM after 24 hrs by annexinV-propidium iodide staining-based flow cytometric analysis (reference value: 4.7%); assay type: functional
[34] = Inhibition of MSK2 at 10 uM

NCCN1C(=O)S/C(=C\CCC2CCCCC2)C1=O
Activity (U-937 [1]): 1.4%
Activity (U-937 [2]): 40.2%
Activity (U-937 [3]): 14.2%
Activity (U-937 [4]): 2.4%
Activity (U-937 [5]): 11%
Activity (U-937 [6]): 23.8%
viability at 10 µM (U-937 [7]): 62.8%
viability at 3 µM (U-937 [8]): 90.1%
Activity (U-937 [9]): 2.1%
Activity (U-937 [10]): 3.8%
viability at 3 µM (U-937 [11]): 75.7%
Activity (U-937 [12]): 1.9%
GI50 [13]: 1.4 µM
inhibition [14]: 2%
inhibition [15]: 4%
inhibition [16]: -8%
inhibition [17]: -3%
inhibition [18]: 38%
inhibition [19]: -1%
inhibition [20]: -1%
inhibition [21]: 21%
inhibition [22]: 11%
inhibition [23]: 71%
inhibition [24]: 76%
inhibition (DU-145 [25]): Active
growth inhibition (GI) (PC-3): Active
growth inhibition (GI) (DU-145 [26]): Active
inhibition (U-937 [27]): Active
inhibition [28]: Active
IC50 (U-937 [29]): 3.4 µM
Activity (U-937 [30]): 49.9%
Activity (U-937 [31]): Active
Activity (DU-145 [32]): 3.2%
Activity [33]: 60.5%
inhibition [34]: 3%
